Test results from article PMC3936293 (Theranostics, 2014).
Where two headings read alike, the source gives them in different places.

Experiments:
[1] = literature data, ref [11]; cited from earlier work
[2] = PET/CT imaging of tumor and organ uptake; type: in vivo; conditions: male, human, total radioactivity
[3] = Blood radioactivity clearance; type: in vivo, human; conditions: bi-exponential fit of blood radioactivity concentration, 4 patients
How it was run: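 Four patients with newly diagnosed prostate cancer, fasted at least 4 h, received the 64Cu-labelled GRPr antagonist (130-233 MBq; 10-17 µg) diluted in 0.9% NaCl with 0.1% bovine serum albumin. Venous blood was drawn at 1, 2, 3, 4, 5, 10, 15 and 30 min and at 1, 2 and 4 h p.i. Radioactivity per mL was gamma-counted, reported as mean ± SD, and fitted bi-exponentially.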

Radiation dosimetry = type: in vivo, human
How it was run: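 PET scans were taken at 20 min, 4 h and 20 h p.i., with attenuation correction by 68Ge transmission or CT. Body-weight-normalised SUVs came from circular ROIs centred in each organ. Urine was collected to 18 h in patients 2 and 3, and total excretion was calculated from 1 mL aliquots. Absorbed doses were computed in OLINDA/EXM 1.0 from the time-activity curves and urinary excretion (dynamic bladder model, 3-h voiding interval). Values are mean ± SD.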

[4] = Safety monitoring after injection; type: in vivo, human; conditions: 4 patients; laboratory tests before and 1-2 weeks after injection
How it was run: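 Patients were monitored from tracer administration until the end of the last PET/CT session (20 h p.i.) by interview, electrocardiography, heart rate and blood pressure. Serum electrolytes, liver and pancreatic enzymes, creatinine and blood counts were measured before and 1-2 weeks after injection (130-233 MBq; 10-17 µg).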

[5] = Metabolite analysis of plasma and urine by RP-HPLC; type: in vivo, human
How it was run: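 Plasma was prepared by centrifuging blood drawn at 5 min, 30 min, 1 h and 4 h p.i., deproteinised with two volumes of ethanol, centrifuged again, and the supernatant analysed. In patient 2, a 2 h urine sample was loaded onto a C18 cartridge and eluted with ethanol. Analysis used reversed-phase HPLC (C18; 0.1% TFA in water/acetonitrile gradient) with photodiode-array and flow-through gamma detection.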

[6] = OLINDA/EXM 1.0, dynamic bladder model, 3-hour voiding interval, mean ± SD

## C[N+](C)(CF)CCO [^18F-fluorocholine]
[1]
  Effective dose: 0.031 ± 0,007 mSv/MBq
  Radiation dose kidney: 0.159 ± 0,072 mSv/MBq
  Radiation dose liver: 0.059 ± 0,012 mSv/MBq
  Radiation dose spleen: 0.054 ± 0,021 mSv/MBq
  Radiation dose urinary bladder wall: 0.063 ± 0,060 mSv/MBq

## CC(C)C[C@H](NC(=O)C[C@H](O)[C@H](CC(C)C)NC(=O)[C@H](Cc1c[nH]cn1)NC(=O)CNC(=O)[C@@H](NC(=O)[C@H](C)NC(=O)[C@H](Cc1c[nH]c2ccccc12)NC(=O)[C@H](CCC(N)=O)NC(=O)[C@@H](Cc1ccccc1)NC(=O)COCCOCCOCCOCCNC(=O)CN1CCCN2CCN(CCCN(CC(=O)O)CC2)CC1)C(C)C)C(N)=O [^64Cu-CB-TE2A-AR06, (^64Cu-4,11-bis(carboxymethyl)-1,4,8,11-tetraazabicyclo(6.6.2)hexadecane)-PEG4-D-Phe-Gln-Trp-Ala-Val-Gly-His-Sta-LeuNH2, metal not drawn]
[2]; bladder
  SUV at 4 h: 14 ± 6.63 SUV
[2]; intestine
  SUV at 4 h: 0.78 ± 0.68 SUV
[2]; kidney parenchyma
  SUV at 4 h: 1.64 ± 0.37 SUV
  SUV at 20 h: 0.71 ± 0.34 SUV
[2]; liver
  SUV at 4 h: 1.8 ± 1.02 SUV
[2]; pancreas
  SUV at 4 h: 6.73 ± 3.34 SUV
  SUV at 20 h: 0.28 ± 0.22 SUV
[2]; prostate
  SUV at 4 h: 0.95 ± 0.42 SUV
[2]; urinary tract collection system
  SUV at 4 h: 5.86 ± 5.34 SUV
[3]
  initial half-life in blood: 5 min
  terminal half-life in blood: 2.75 h
Radiation dosimetry; [6]
  Effective radiation dose: 0.019 ± 0.008 mSv/MBq
  Radiation dose urinary bladder wall: 0.176 ± 0.001 mSv/MBq
Radiation dosimetry; OLINDA/EXM 1.0, mean ± SD
  Radiation dose kidney: 0.033 ± 0.008 mSv/MBq
  Radiation dose liver: 0.039 ± 0.020 mSv/MBq
  Radiation dose pancreas: 0.094 ± 0.027 mSv/MBq
  Radiation dose spleen: 0.031 ± 0.024 mSv/MBq
[4]
  changes in vital signs, laboratory studies or electrocardiograms: No significant changes
[5]; patient 2, 2 h urine sample, C18 column, ethanol elution
  metabolites in urine: Only the parent compound was detected
[5]; plasma at 5 min p.i., ethanol protein precipitation
  metabolites in plasma: No metabolites were detected
